Experimental data from different studies.
Lines come from different studies, so protocols differ.
Sample: plasma

CCOC(=O)[C@@]12C[C@@H]1[C@@H](n1ccc3c(NC)nc(C#Cc4ccc(Cl)s4)nc31)[C@H](O)[C@@H]2O — MRT(0-t) (male Sprague-Dawley rat; intravenous, 0.5 mg/kg): 1.29 h
CCc1cc(OC)c2nccc(N3CCc4c(cc(Cn5ccnc5)cc4-c4cn(C)nc4C(F)(F)F)C3=O)c2c1 — MRT(0-inf) (male Sprague-Dawley rat; intravenous, 3 mg/kg): 1 h
COc1nc(-c2cc(C)c(N[C@@H](C)c3cc(F)cc(F)c3)nn2)ccc1-n1cnc(C)c1 — MRT(0-t) (male Sprague-Dawley rat; intravenous, 1 mg/kg, single dose): 3.28 h
C#Cc1cccc(Nc2ncnc3cc(OCCOC)c(OCCOC)cc23)c1 — MRT(0-inf) (male Sprague-Dawley rat; oral, 12 mg/kg, single dose): 5.1 h
CNCc1cc(-c2ccccc2F)n(S(=O)(=O)c2cccnc2)c1 — MRT(0-inf) (Sprague-Dawley rat; oral, 10 mg/kg): 2.47 h
N#Cc1ccc(Nc2nc(N)cc(Oc3c(F)cc(-c4ccc(C#N)cc4)cc3F)n2)cc1 — MRT(0-inf) (Sprague-Dawley rat; oral, 5 mg/kg): 6.48 h
CCc1nc(C(N)=O)c(Nc2ccc(N3CCC(N4CCN(C)CC4)CC3)c(OC)c2)nc1NC1CCOCC1 — MRT(0-inf) (male Sprague-Dawley rat; oral, 10 mg/kg): 21.8 h
Oc1c(Br)cc(Cl)c2cccnc12 — MRT (Sprague-Dawley rat; intravenous, 2 mg/kg): 12.5 h
O=C(Nc1cc(F)c(F)c(F)c1)c1ccc(F)c(S(=O)(=O)NCc2cccc(B(O)O)c2)c1 — MRT(0-t) (male Sprague-Dawley rat; intravenous, 2 mg/kg): 0.73 h
O=C(c1cc(Cc2n[nH]c(=O)c3ccccc23)ccc1F)N1CCN(C(=O)C2CC2)CC1 — MRT (female Sprague-Dawley rat; intravenous): 1.52 h
CCc1cc(C(=O)NC)c2nccc(N3CCc4c(cc(Cn5ccnc5)cc4-c4cn(C)nc4C(F)(F)F)C3=O)c2c1 — MRT(0-inf) (male Sprague-Dawley rat; oral, 100 mg/kg): 10.6 h
